≈ marks a conversion by molar mass, not a printed value. Calls of active or inactive are those of the source. No cut-off for these calls is given here.
Columns and labels:
Escherichia coli [1] = assay: Antimicrobial activity against tolC-deficient Escherichia coli by microbroth dilution method; format: functional
Enterococcus faecalis = assay: Antimicrobial activity against Enterococcus faecalis ATCC 33186 by microbroth dilution method; format: functional
[2] = system: Mycobacterium tuberculosis; assay: Antimicrobial activity against Mycobacterium tuberculosis H37Rv by microbroth dilution method; format: functional
Klebsiella pneumoniae = assay: Antimicrobial activity against Klebsiella pneumoniae ATCC 33495 at >200 ug/ml by microbroth dilution method; format: functional
Pseudomonas aeruginosa = assay: Antimicrobial activity against Pseudomonas aeruginosa PAO1 at >200 ug/ml by microbroth dilution method; format: functional
[3] = Inhibition of purified recombinant Escherichia coli topoisomerase 1 assessed as relaxation of supercoiled plasmid DNA after 30 mins by electrophoretic analysis
[4] = Inhibition of Escherichia coli topoisomerase 4 assessed as inhibition of decatenation of catenated kinetoplast DNA after 30 mins by electrophoretic analysis
DNA gyrase = DNA gyrase (Escherichia coli, UniProt P0AES4+P0AES6); assay: Inhibition of Escherichia coli DNA gyrase assessed as supercoiled plasmid DNA formation after 30 mins by electrophoretic analysis; format: protein-complex assay
Escherichia coli [5] = assay: Antimicrobial activity against Escherichia coli K-12 by microbroth dilution method; format: functional
Staphylococcus aureus [6] = assay: Antimicrobial activity against methicillin-sensitive Staphylococcus aureus ATCC 29213 by microbroth dilution method; format: functional
Staphylococcus aureus [7] = assay: Antimicrobial activity against methicillin-resistant Staphylococcus aureus NRS 70 by microbroth dilution method; format: functional
[8] = Selectivity index, ratio of CC50 for african green monkey Vero cells to IC50 for methicillin-resistant Staphylococcus aureus NRS 70; format: functional
Outline: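 Vero kidney epithelial cells were grown in DMEM/10% FBS, trypsinized, seeded at about 10% confluence and left overnight to adhere. They were then exposed to 2-fold serial compound dilutions in DMEM/FBS, and viability was read by MTT after overnight solubilization. SI = cytotoxic IC50 divided by MIC against MRSA.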

Vero = assay: Cytotoxicity against african green monkey Vero cells assessed as reduction in cell viability by MTT assay; format: cell-based; conditions: Chlorocebus sabaeus
Outline: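 Vero kidney epithelial cells (ATCC CCL-81) in DMEM/10% FBS, trypsinized, seeded near 10% confluence, left overnight to adhere; medium swapped for DMEM/FBS with 2-fold serial compound dilutions.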

[9] = Solubility of the compound in DMEM/FBS medium; format: physicochemical
Outline: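 Solubility limit estimated from 2-fold serial dilutions in DMEM with 5% FBS kept overnight at 37 °C; highest concentration with no visible precipitate taken.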

Staphylococcus aureus [10] = assay: Disruption of membrane potential in Staphylococcus aureus Newman assessed as […] at 4 times MIC using DiOC2(3) probe by fluorescence assay; format: functional
Outline: (§1)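 S. aureus Newman grown to OD600nm ≈ 0.3 in Mueller–Hinton II, stained with DiOC2(3) and run on flow cytometry; red/green fluorescence ratio gives membrane potential. CCCP positive control, vancomycin negative control.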

Staphylococcus aureus [11] = assay: Disruption of membrane potential in Staphylococcus aureus Newman assessed as […] using DiOC2(3) probe by fluorescence assay; format: functional; outline: as §1

SMILES: CCCCCCCCOc1cc(O)cc(O)c1C(=O)C(C)CC (racemic)
- MIC (Escherichia coli [1]): > 200 µg/mL
- MIC (Enterococcus faecalis): 0.78 µg/mL (≈ 2.42 µM)
- MIC [2]: 100 µg/mL (≈ 310 µM)
- MIC (Klebsiella pneumoniae): > 200 µg/mL
- MIC (Pseudomonas aeruginosa): > 200 µg/mL
- IC50 [3]: > 500 µM
- IC50 [4]: 30 µM
- IC50 (DNA gyrase): > 1000 µM
- MIC (Escherichia coli [5]): > 200 µg/mL
- MIC (Staphylococcus aureus [6]): 1.56 µg/mL (≈ 4.84 µM)
- MIC (Staphylococcus aureus [7]): 1.56 µg/mL (≈ 4.84 µM)

SMILES: CCCCCCCC1CC(=O)c2c(O)cc(O)cc2O1 (stereo not drawn)
- MIC (Escherichia coli [1]): 1.56 µg/mL (≈ 5.6 µM)
- MIC (Enterococcus faecalis): 200 µg/mL (≈ 719 µM)
- MIC [2]: 50 µg/mL (≈ 180 µM)
- MIC (Klebsiella pneumoniae): > 200 µg/mL
- MIC (Pseudomonas aeruginosa): > 200 µg/mL
- IC50 [3]: > 500 µM
- IC50 [4]: 120 µM
- IC50 (DNA gyrase): > 1000 µM
- MIC (Escherichia coli [5]): > 200 µg/mL
- Selectivity Index [8]: 10.5
- MIC (Staphylococcus aureus [6]): 12.5 µg/mL (≈ 44.9 µM)
- IC50 (Vero): 33 µg/mL (≈ 119 µM)
- solubility [9]: 150 µg/mL (≈ 539 µM)
- MIC (Staphylococcus aureus [7]): 3.13 µg/mL (≈ 11.2 µM)

SMILES: CC[C@H](C)C(=O)c1c(O)cc(O)cc1OC/C=C(\C)CCC=C(C)C [OLYMPICIN A]
- MIC (Klebsiella pneumoniae): > 200 µg/mL
- MIC (Pseudomonas aeruginosa): > 200 µg/mL
- IC50 [3]: > 500 µM
- IC50 [4]: 30 µM
- MIC (Escherichia coli [5]): > 200 µg/mL
- Activity (Staphylococcus aureus [10]): Active
- MIC (Staphylococcus aureus [7]): 1.56 µg/mL (≈ 4.5 µM)
- Activity (Staphylococcus aureus [11]): Dose-dependent effect

SMILES: CCCCCCOc1ccccc1/C=C/C(=O)c1ccc(O)cc1O
- MIC (Escherichia coli [1]): > 200 µg/mL
- MIC (Enterococcus faecalis): 1.56 µg/mL (≈ 4.58 µM)
- MIC [2]: > 200 µg/mL
- MIC (Klebsiella pneumoniae): > 200 µg/mL
- MIC (Pseudomonas aeruginosa): > 200 µg/mL
- IC50 [3]: > 500 µM
- IC50 [4]: 60 µM
- IC50 (DNA gyrase): > 1000 µM
- MIC (Escherichia coli [5]): > 200 µg/mL
- Selectivity Index [8]: 9.2
- MIC (Staphylococcus aureus [6]): 3.13 µg/mL (≈ 9.19 µM)
- IC50 (Vero): 7.2 µg/mL (≈ 21.2 µM)
- solubility [9]: > 200 µg/mL
- MIC (Staphylococcus aureus [7]): 0.78 µg/mL (≈ 2.29 µM)

SMILES: CCCCCc1cc(OC(=O)c2c(O)cc(O)cc2CCCCC)cc(O)c1C(=O)O
- IC50 [3]: 14 µM

SMILES: CCCC1CC(=O)c2c(OCOC)cc(OCOC)cc2O1 (stereo not drawn)
- MIC (Escherichia coli [1]): 100 µg/mL (≈ 322 µM)
- MIC (Enterococcus faecalis): > 200 µg/mL
- MIC [2]: 100 µg/mL (≈ 322 µM)
- MIC (Klebsiella pneumoniae): > 200 µg/mL
- MIC (Pseudomonas aeruginosa): > 200 µg/mL
- MIC (Escherichia coli [5]): > 200 µg/mL
- MIC (Staphylococcus aureus [6]): > 200 µg/mL
- MIC (Staphylococcus aureus [7]): > 200 µg/mL

SMILES: C=CCOc1ccccc1/C=C/C(=O)c1c(O)cc(O)cc1O
- MIC (Escherichia coli [1]): 12.5 µg/mL (≈ 40 µM)
- MIC (Enterococcus faecalis): 50 µg/mL (≈ 160 µM)
- MIC [2]: > 200 µg/mL
- MIC (Klebsiella pneumoniae): > 200 µg/mL
- MIC (Pseudomonas aeruginosa): > 200 µg/mL
- MIC (Escherichia coli [5]): > 200 µg/mL
- MIC (Staphylococcus aureus [6]): > 200 µg/mL
- MIC (Staphylococcus aureus [7]): 25 µg/mL (≈ 80 µM)

SMILES: CCCCCCCCOc1ccccc1C1CC(=O)c2ccc(O)cc2O1 (stereo not drawn)
- MIC (Escherichia coli [1]): > 200 µg/mL
- MIC (Enterococcus faecalis): 1.56 µg/mL (≈ 4.23 µM)
- MIC [2]: > 200 µg/mL
- MIC (Klebsiella pneumoniae): > 200 µg/mL
- MIC (Pseudomonas aeruginosa): > 200 µg/mL
- IC50 [3]: > 500 µM
- IC50 [4]: > 1000 µM
- IC50 (DNA gyrase): > 1000 µM
- MIC (Escherichia coli [5]): > 200 µg/mL
- Selectivity Index [8]: 5.4
- MIC (Staphylococcus aureus [6]): 12.5 µg/mL (≈ 33.9 µM)
- IC50 (Vero): 17 µg/mL (≈ 46.1 µM)
- solubility [9]: > 200 µg/mL
- MIC (Staphylococcus aureus [7]): 3.13 µg/mL (≈ 8.49 µM)

SMILES: CCCCCCCCCC1C/C(=N\O)c2c(O)cc(O)cc2O1 (stereo not drawn)
- MIC (Escherichia coli [1]): > 200 µg/mL
- MIC (Enterococcus faecalis): 6.25 µg/mL (≈ 19.4 µM)
- MIC [2]: 100 µg/mL (≈ 311 µM)
- MIC (Klebsiella pneumoniae): > 200 µg/mL
- MIC (Pseudomonas aeruginosa): > 200 µg/mL
- MIC (Escherichia coli [5]): > 200 µg/mL
- Selectivity Index [8]: 0.8
- MIC (Staphylococcus aureus [6]): 12.5 µg/mL (≈ 38.9 µM)
- IC50 (Vero): 10.1 µg/mL (≈ 31.4 µM)
- solubility [9]: 37.5 µg/mL (≈ 117 µM)
- MIC (Staphylococcus aureus [7]): 12.5 µg/mL (≈ 38.9 µM)

SMILES: CCn1cc(C(=O)O)c(=O)c2ccc(C)nc21 [NALIDIXIC ACID]
- IC50 [4]: 806 µM

SMILES: O=C1CC(C2CCCC2)Oc2cc(O)cc(O)c21 (stereo not drawn)
- MIC (Escherichia coli [1]): 6.25 µg/mL (≈ 25.2 µM)
- MIC (Enterococcus faecalis): 50 µg/mL (≈ 201 µM)
- MIC [2]: 200 µg/mL (≈ 806 µM)
- MIC (Klebsiella pneumoniae): > 200 µg/mL
- MIC (Pseudomonas aeruginosa): > 200 µg/mL
- MIC (Escherichia coli [5]): > 200 µg/mL
- MIC (Staphylococcus aureus [6]): 100 µg/mL (≈ 403 µM)
- MIC (Staphylococcus aureus [7]): 50 µg/mL (≈ 201 µM)

SMILES: CCCCCCCCOc1ccccc1/C=C/C(=O)c1ccc(O)cc1O
- MIC (Escherichia coli [1]): > 200 µg/mL
- MIC (Enterococcus faecalis): 1.56 µg/mL (≈ 4.23 µM)
- MIC [2]: > 200 µg/mL
- MIC (Klebsiella pneumoniae): > 200 µg/mL
- MIC (Pseudomonas aeruginosa): > 200 µg/mL
- MIC (Escherichia coli [5]): > 200 µg/mL
- MIC (Staphylococcus aureus [6]): 25 µg/mL (≈ 67.8 µM)
- MIC (Staphylococcus aureus [7]): 6.25 µg/mL (≈ 17 µM)

SMILES: O=C1CC2(CCCC2)Oc2cc(O)ccc21
- MIC (Escherichia coli [1]): 100 µg/mL (≈ 458 µM)
- MIC (Enterococcus faecalis): > 200 µg/mL
- MIC [2]: 200 µg/mL (≈ 916 µM)
- MIC (Klebsiella pneumoniae): > 200 µg/mL
- MIC (Pseudomonas aeruginosa): > 200 µg/mL
- MIC (Escherichia coli [5]): > 200 µg/mL
- MIC (Staphylococcus aureus [6]): > 200 µg/mL
- MIC (Staphylococcus aureus [7]): > 200 µg/mL

SMILES: COCOc1cc(OCOC)c2c(c1)OC(CC(C)CCC=C(C)C)CC2=O (stereo not drawn)
- MIC (Escherichia coli [1]): > 200 µg/mL
- MIC (Enterococcus faecalis): > 200 µg/mL
- MIC [2]: > 200 µg/mL
- MIC (Klebsiella pneumoniae): > 200 µg/mL
- MIC (Pseudomonas aeruginosa): > 200 µg/mL
- MIC (Escherichia coli [5]): > 200 µg/mL
- MIC (Staphylococcus aureus [6]): > 200 µg/mL
- MIC (Staphylococcus aureus [7]): > 200 µg/mL

SMILES: CCCCCCCC1C/C(=N\O)c2c(O)cc(O)cc2O1 (stereo not drawn)
- MIC (Enterococcus faecalis): 6.25 µg/mL (≈ 21.3 µM)
- MIC [2]: 100 µg/mL (≈ 341 µM)
- MIC (Klebsiella pneumoniae): > 200 µg/mL
- MIC (Pseudomonas aeruginosa): > 200 µg/mL
- MIC (Escherichia coli [5]): > 200 µg/mL
- Selectivity Index [8]: 3.1
- IC50 (Vero): 9.6 µg/mL (≈ 32.7 µM)
- solubility [9]: > 200 µg/mL

SMILES: CCCCCCCC1CC(O)c2ccc(O)cc2O1 (stereo not drawn)
- MIC (Escherichia coli [1]): 6.25 µg/mL (≈ 23.6 µM)
- MIC (Enterococcus faecalis): 25 µg/mL (≈ 94.6 µM)
- MIC [2]: 25 µg/mL (≈ 94.6 µM)
- MIC (Klebsiella pneumoniae): > 200 µg/mL
- MIC (Pseudomonas aeruginosa): > 200 µg/mL
- MIC (Escherichia coli [5]): > 200 µg/mL
- MIC (Staphylococcus aureus [6]): 12.5 µg/mL (≈ 47.3 µM)
- MIC (Staphylococcus aureus [7]): 12.5 µg/mL (≈ 47.3 µM)
